# The entries come from a sample that favours hits as a whole.
# UPR CHOP act: apoptotic UPR (CHOP) activation. activation, % at 10 µM. CHO-CHOP luciferase reporter, luminescence; percent of tunicamycin response over DMSO baseline. 330,000 tested, 0.34% active;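 active = at 10 µM dose, activation of 40% or more, normalized to positive control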;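 note: 100% = tunicamycin at 10 µg/mL and 0% = DMSO alone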
#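 Assay system: CHO-CHOP cells, stable luciferase reporter of PERK-eIF2a-CHOP signalling / Buffer or medium: F12 plus 10% serum / Compound dosing: one dose, 10 µM in 0.5% DMSO / Times: 6 h compound treatment, 37 °C / Technique: luciferase luminescence / Read-out: % reporter activation, DMSO baseline versus tunicamycin full activation / Benchmarks: tunicamycin and DMSO controls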
# XBP1 UPR activ: adaptive UPR (XBP1) activation | 330,000 tested, 0.33% active | CHO-XBP1 luciferase reporter, IRE1-XBP1 UPR activation, luminescence; percent of tunicamycin response, DMSO as zero | activation, % at 20 µM;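 active = versus positive control, 20 µM dose yields 30% or more activation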;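 note: 100% = tunicamycin at 10 µg/mL and 0% = DMSO only wells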
#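 Assay system: IRE1-XBP1 luciferase reporter CHO line. Input: 1000 cells/well. Buffer or medium: F12 with 10% serum. Doses: 20 µM, 1% DMSO. Times: overnight seeding at 37 °C, 6 h compound treatment at 37 °C. Technique: Steady-Glo luciferase glow luminescence, 10 min after reagent addition.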
# PvdQ inh: P. aeruginosa PvdQ acylase inhibition; purified PvdQ acylase, fluorescence plate reader; inhibition, % at 10 µM; 340,000 tested, 0.063% active; AID 488965; in the data active = inhibition above about 30%, passing the limit was not always enough;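 note: 0% = vehicle neutral wells and 100% = reference inhibitor wells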
# CHOP inhibitor: blocks CHOP induction under ER stress. CHO-K1 CHOP-promoter luciferase, tunicamycin-induced, 15-18 h. inhibition, % at 10 µM. 220,000 tested, 3.8% active. AID 2732;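 active = compounds that reduced the stress-induced luciferase reporter signal by more than about 70% of percent inhibition, limit read from the data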;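 note: 0% = tunicamycin plus vehicle and 100% = wells without tunicamycin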
# XBP1 UPR conf: confirmation of adaptive unfolded protein response (XBP1) activators; 1,000 tested, 63% active; AID 485299; shares compounds with XBP1 UPR activ; activation, % at 20 µM; CHO-XBP1 IRE1-XBP1 luciferase reporter, luminescence;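 active = reporter signal at least 30% of the positive control's activation in two or more of four replicate wells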;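 note: plate controls were DMSO negative control for no effect and tunicamycin 10 µg/mL positive control for full effect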
# Starred values were filed as active, the others as inactive; x = no result given.
SMILES,UPR CHOP act,XBP1 UPR activ,PvdQ inh,CHOP inhibitor,XBP1 UPR conf
O=C(CCCOc1ccc(Cl)cc1Cl)NNC(=O)c1ccc(NC(=O)c2ccccc2)cc1,0,1,2,-30,x
Cc1[nH]n(-c2ccccc2)c(=O)c1C=Nc1ccc(S(=O)(=O)N=C(N)N)cc1,1,-2,4,0,x
COc1ccccc1-c1cc(-c2ccccc2)nc(SC(C(N)=O)c2ccccc2)c1C#N (centres undefined),13,70*,5,76*,46*
CCC/C(=N\NC(=O)c1cccc(C)c1)c1ccccc1,5,-5,4,21,x
COc1cc(/C=C\C(=O)O)cc(S(=O)(=O)N2CCCCCC2)c1OC,-2,-6,-6,x,x
CCOC(=O)/C=C/C(=O)Nc1ccc(S(=O)(=O)Nc2c(C)cc(C)cc2C)cc1,1,0,-4,34,x
O=C1C=C(c2cccc(Br)c2)C[C@@H](c2ccc(Cl)cc2)C1,2,2,14,x,x
CCc1sc2nc(SCC(=O)Nc3cc(C)on3)n(-c3cccc(OC)c3)c(=O)c2c1C,19,40*,-9,89*,81*
Cc1cc(N2CCN(C)CC2)ccc1NC(=O)c1c2c(nc3ccccc13)CCN(Cc1ccccc1)C2,15,42*,5,-40,12
CSc1ccc(NC(=O)NCCCN2CCC(Cc3ccccc3)CC2)cc1,1,1,-10,x,x
O=c1[nH]c(CN2CCN(Cc3ccc4c(c3)OCO4)CC2)nc2ccccc12,1,1,-7,7,x
CC1CCc2c(sc(NC(=O)CN3CCN(C(=O)c4ccco4)CC3)c2C#N)C1 (centres undefined),2,-3,-14,39,x
CCn1c2ccccc2c2cc(Nc3cc(C)nc4ncnn34)ccc21,-1,36*,-10,x,23
COc1c(S(=O)(=O)N2CCN(C(=O)c3ccco3)CC2)ccc(Cl)c1Cl,1,-2,-10,x,x
COc1cccc(NC(=O)CSc2nc3c([nH]c4ccccc43)c(=O)n2C)c1,-2,35*,-1,51,17
CCC(C)Nc1nc(N)c([N+](=O)[O-])c(NC2CCCCC2)n1 (centres undefined),0,35*,-11,x,31*
CC1=CC(C)(C)N2C(=O)C(=O)c3cc(OC(=O)c4ccco4)cc1c32,1,41*,-8,-2,57*
N=c1c(S(=O)(=O)c2ccccc2)cc2c(=O)n3ccccc3nc2n1C1CCCC1,1,30*,12,x,23
CCOC(=O)c1cnc(Nc2nc3ccccc3o2)nc1CN1CCN(C)CC1,x,x,-13,-7,x
CCOC(=O)c1c(NC(=O)/C=C/C(=O)O)sc(C)c1-c1ccc(C(C)(C)C)cc1,19,47*,-1,39,47*
N#Cc1c(-c2ccc3c(c2)OCO3)ccn2nc(-c3cccc(C(F)(F)F)c3)nc12,14,53*,-17,51,50*
Cn1c(-c2ccccc2)c(/C=N/NC(=O)c2ccc(O)cc2)c2ccccc21,11,35*,-13,52,63*
CCOC(=O)c1c(NC(=O)CSc2nccn2C)sc(C(=O)NC)c1C,2,0,1,x,x
CC(C)(C)NC(=O)NC(=O)COC(=O)COc1ccc(Cl)cc1Cl,-1,1,-14,32,x
COc1cc(C(C)=O)ccc1OCC(O)CN(CCO)Cc1ccccc1 (centres undefined),1,-2,-6,4,x
SMILES,UPR CHOP act,XBP1 UPR activ,PvdQ inh,CHOP inhibitor,XBP1 UPR conf
CC(=O)c1nn(-c2ccccc2)cc1C(=O)c1cccc(Br)c1,0,-4,1,13,x
COc1ccc(C(CCNCc2ccccc2)c2ccc(F)cc2)cc1 (centres undefined),1,48*,24,20,71*
COc1ccccc1C(=O)Nc1ccnn1C1CCN(Cc2cnc(N(C)C)s2)CC1,0,-6,-9,x,x
COc1ccc(CNC(=O)[C@H](C)NC(=O)[C@@H]2Cc3ccccc3CN2)cc1,0,0,-9,x,x
CC(NCC(O)COCCC12CC3CC(CC(C3)C1)C2)c1ccccc1 (centres undefined),1,51*,-4,58,51*
CCCNC(=O)/C(C#N)=C1\N=C(NC(=O)c2cccs2)c2ccccc21,1,45*,-5,x,66*
CC(C)c1cccc(-c2ccc3c(c2)S(=O)(=O)c2cccc(C(=O)NC4CCCC4)c2C3=O)c1,13,33*,4,x,26
COC(=O)c1cn(-c2ccccc2)nc1-c1ccccc1,2,0,-23,8,x
O=C(Nc1ccc2ccccc2c1)NC1CCS(=O)(=O)C1 (centres undefined),3,2,-11,-17,x
Cc1ccc2c(c1)C(=O)C(=O)N2Cc1ccc(C(F)(F)F)cc1,2,51*,-20,x,46*
CN(CC(=O)Nc1ccc(F)cc1)C(=O)CNC(=O)C1CCCCC1,1,-1,-14,x,x
COCCN(C(=O)COC(=O)Cc1c[nH]c2ccccc12)c1c(N)n(Cc2ccccc2)c(=O)[nH]c1=O,0,3,-17,x,x
Cc1ccc(-c2csc3nc4c5ccccc5c(NCCCN5CCOCC5)nn4c(=O)c23)cc1,3,7,x,11,x
Nc1c(Cl)cc(-c2cn(CCC(=O)O)c(-c3ccncc3)n2)cc1Cl,2,-3,-14,x,x
O=C(Nc1ccc(-c2nc3c(ccc4ccccc43)o2)cc1)c1ccco1,18,33*,0,79*,15
O=S(=O)(c1ccc2nc(-c3ccccc3)[nH]c2c1)N1CCN(c2ccc(Cl)cc2)CC1,20,90*,-6,105*,115*
CSCCC(NC(=O)c1ccc(Cl)cc1)C(=O)OCC(=O)Nc1cc(Cl)ccc1C#N (centres undefined),0,-1,-10,30,x
COC(=O)c1sc(NC(=O)c2cnccn2)c(C(=O)OC)c1C,28,41*,x,x,1
O=C(Nc1ccnn1C1CCN(Cc2ccc(C#CCCO)cc2)CC1)c1cccc(F)c1,-1,-4,-1,x,x
CCOC(=O)/C=c1\s/c(=C\c2ccc(C(=O)OC)cc2)c(=O)n1CC(=O)Nc1ccccc1,27,92*,2,-8,1
CCCn1c(Nc2nc3ccccc3n2C)nc2ccccc21,1,55*,-11,18,57*
CCCn1c(COc2ccc(C(=O)O)cc2)nc2ccccc21,1,-3,-6,x,x
Cc1cc(C(=O)Nc2ccc(CC(=O)O)cc2)c(C)o1,0,-6,4,x,x
